In this test the target is Beta-lactamase (Pseudomonas aeruginosa, UniProt Q79MP6). As to the kind of experiment: Competitive inhibition of Pseudomonas aeruginosa metallo-beta-lactamase IMP-1 expressed in Escherichia coli BL21(DE3) using CENTA as substrate by spectrophotometric analysis. Put shortly: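 IMP-1 lacking the first 21 signal-peptide residues, recombinantly expressed and purified, at 2 nM final. Buffer was 50 mM HEPES, 0.1 M NaCl, 100 µM ZnCl2, pH 7.0, with BSA at 20 µg/mL final. CENTA was varied from 5 to 70 µM final at three inhibitor concentrations. […] was read at 405 nm on a plate reader, and data were fitted by non-linear regression.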

Experimental findings from BindingDB's records for doi:10.1016/j.ejmech.2011.10.030 (Helwan University, 2011) are described below.

pKi: −log10 of the molar value.

Sequence of Beta-lactamase (Q79MP6 whole entry): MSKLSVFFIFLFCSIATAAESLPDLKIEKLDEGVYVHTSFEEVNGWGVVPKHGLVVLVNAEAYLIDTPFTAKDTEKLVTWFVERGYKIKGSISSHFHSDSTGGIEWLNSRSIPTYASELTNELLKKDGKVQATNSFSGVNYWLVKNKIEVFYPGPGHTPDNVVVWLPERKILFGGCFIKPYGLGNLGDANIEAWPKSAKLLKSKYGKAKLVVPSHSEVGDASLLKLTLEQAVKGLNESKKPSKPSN

One may read the pKi as the Ki on a negative log10 scale, so that one unit is a factor of ten. `Cc1ccc(-n2cc(-c3ccccc3)c3c(Cl)ncnc32)cc1` gave a pKi of 4.48. Compound `Cc1ccc(-n2c(-c3ccccc3)c(-c3ccccc3)c3c(Cl)ncnc32)cc1` showed a pKi of 4.72. Under `Cc1ccc(-n2c(-c3ccccc3)c(-c3ccccc3)c3c(N/N=C/c4ccccc4)ncnc32)cc1` stands 4.74. `COc1ccc(-n2c(-c3ccccc3)c(-c3ccccc3)c3c(Cl)ncnc32)cc1` showed a pKi of 4.92. The value for `Cc1ccc(-n2c(-c3ccccc3)c(-c3ccccc3)c3c2ncn2c(=S)[nH]nc32)cc1` was 4.82; that for `COc1ccc(-n2c3c(c(-c4ccccc4)c2-c2ccccc2)C(=C(C#N)C#N)NC=N3)cc1` was 4.54.
